Results reported in ChEMBL document CHEMBL4190389, “Synthesis and activity of di- or trisubstituted N-(phenoxyalkyl)- or N-{2-[2-(phenoxy)ethoxy]ethyl}piperazine derivatives on the central nervous system” (Bioorg Med Chem Lett, 2018).

Assays:
[1] = molecular target: T1, Adrenergic receptor alpha-1 (Rattus norvegicus, UniProt P15823+P23944+P43140); assay: Displacement of [3H]-prazosin from Wistar rat cerebral cortex membranes alpha1 adrenoceptor by liquid scintillation counting method; set-up: species or system Membrane
T1 sequence (P15823 whole entry): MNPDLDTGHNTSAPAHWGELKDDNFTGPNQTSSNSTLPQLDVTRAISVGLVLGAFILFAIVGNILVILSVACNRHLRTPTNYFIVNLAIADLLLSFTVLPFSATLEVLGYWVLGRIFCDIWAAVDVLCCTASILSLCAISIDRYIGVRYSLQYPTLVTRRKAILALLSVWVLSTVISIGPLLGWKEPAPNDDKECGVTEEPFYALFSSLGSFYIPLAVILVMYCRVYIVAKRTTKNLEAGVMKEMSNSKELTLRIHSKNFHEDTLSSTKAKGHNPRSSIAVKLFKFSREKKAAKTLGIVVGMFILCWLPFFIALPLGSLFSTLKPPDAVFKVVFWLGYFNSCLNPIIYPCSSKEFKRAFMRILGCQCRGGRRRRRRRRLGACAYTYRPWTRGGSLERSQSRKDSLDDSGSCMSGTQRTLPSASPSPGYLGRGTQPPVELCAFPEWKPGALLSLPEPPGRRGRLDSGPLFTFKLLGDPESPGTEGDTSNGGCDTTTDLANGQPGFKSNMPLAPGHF
T1 sequence (P23944 whole entry): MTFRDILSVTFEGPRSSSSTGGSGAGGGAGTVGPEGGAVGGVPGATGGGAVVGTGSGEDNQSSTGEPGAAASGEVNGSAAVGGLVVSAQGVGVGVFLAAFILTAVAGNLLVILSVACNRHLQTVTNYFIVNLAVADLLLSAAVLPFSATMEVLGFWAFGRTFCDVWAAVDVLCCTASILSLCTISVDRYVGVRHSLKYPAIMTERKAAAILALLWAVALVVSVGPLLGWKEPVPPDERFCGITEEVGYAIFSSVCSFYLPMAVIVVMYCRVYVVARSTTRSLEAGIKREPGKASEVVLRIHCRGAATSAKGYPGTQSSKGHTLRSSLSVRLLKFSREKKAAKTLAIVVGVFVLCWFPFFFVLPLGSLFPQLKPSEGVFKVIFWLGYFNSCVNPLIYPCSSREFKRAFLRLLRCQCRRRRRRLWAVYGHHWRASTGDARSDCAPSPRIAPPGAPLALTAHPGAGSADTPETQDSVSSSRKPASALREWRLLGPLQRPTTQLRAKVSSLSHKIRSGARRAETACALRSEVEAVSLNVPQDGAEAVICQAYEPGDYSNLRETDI
T1 sequence (P43140 whole entry): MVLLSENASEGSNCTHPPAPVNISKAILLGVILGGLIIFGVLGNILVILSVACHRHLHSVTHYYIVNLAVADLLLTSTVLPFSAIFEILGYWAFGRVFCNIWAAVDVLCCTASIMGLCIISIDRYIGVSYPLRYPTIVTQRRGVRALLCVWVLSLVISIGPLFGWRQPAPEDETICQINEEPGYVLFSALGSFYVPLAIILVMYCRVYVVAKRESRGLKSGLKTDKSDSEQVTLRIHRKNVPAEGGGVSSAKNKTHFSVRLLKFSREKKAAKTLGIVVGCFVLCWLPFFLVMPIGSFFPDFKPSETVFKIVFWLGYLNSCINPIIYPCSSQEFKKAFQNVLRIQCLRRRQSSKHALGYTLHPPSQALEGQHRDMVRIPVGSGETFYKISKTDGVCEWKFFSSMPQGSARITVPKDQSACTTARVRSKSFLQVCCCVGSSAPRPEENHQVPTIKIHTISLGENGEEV

[2] = system: Mus musculus; assay: Antidepressant-like activity in ip dosed Albino Swiss CD-1 mouse assessed as decrease in immobility time administered […] prior to test measured for last 4 mins of 6 mins observation by forced swim test (reference value: 153.9 to 201.9 secs); format: functional
[3] = system: Rattus norvegicus; assay: Antidepressant-like activity in ip dosed Wistar rat assessed as decrease in immobility time administered 45 mins prior to test measured for last 4 mins of 6 mins observation by forced swim test (reference value: 153.9 to 201.9 secs); format: functional
[4] = system: Mus musculus; assay: Anxiolytic-like activity in ip dosed Albino Swiss CD-1 mouse assessed as increase in number of punished crossings administered for 30 mins prior to test measured for 1 min by four-plate test; format: functional
How it was run: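 Four-plate test in mice, i.p., 30 min before test; vehicle 0.9% NaCl; doses 1.25–10 mg/kg; number of punished crossings counted; mean ± SEM, n = 8–10 mice per group; ANOVA F statistics.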

## COc1ccccc1N1CCN(CCOCCOc2c(C)cccc2C)CC1.Cl
[1]
  Ki: 23 nM
[2]
  ED: 2.5 mg/kg
[3]
  ED: 5 mg/kg
[4]
  ED: 2.5 mg/kg
